Values after ≈ are worked out from the molar mass of the structure shown.
Key:
[1] = Hemolytic activity in human RBC at 100 uM after 45 mins by spectrophotometric method relative to control; assay type: ADME, cell-based, Erythrocyte; details: red blood cells (erythrocytes), read-out: Activity
Method in brief: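 Heparinized human blood; red cells washed three times in Tyrode buffer pH 7.4. Compound at 100 µM final with 1% DMSO and 50% RBC, shaken (250 rpm) 45 min at 37 °C. Cells pelleted (1000 × g, 10 min); supernatant haemoglobin at 540 nm. Percent lysis relative to buffer-only and 2% Triton X-100 controls.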

[2] = biological target: Signal peptidase I (Escherichia coli K-12, UniProt P00803); assay: Inhibition of Escherichia coli type 1 signal peptidase lepB preincubated for 10 mins followed by Dabcyl-VGGTATAYGAFSRPGLE-(EDANS)-OH substrate addition measured after 2 hrs by FRET based assay
Chain of Signal peptidase I (P00803 whole entry): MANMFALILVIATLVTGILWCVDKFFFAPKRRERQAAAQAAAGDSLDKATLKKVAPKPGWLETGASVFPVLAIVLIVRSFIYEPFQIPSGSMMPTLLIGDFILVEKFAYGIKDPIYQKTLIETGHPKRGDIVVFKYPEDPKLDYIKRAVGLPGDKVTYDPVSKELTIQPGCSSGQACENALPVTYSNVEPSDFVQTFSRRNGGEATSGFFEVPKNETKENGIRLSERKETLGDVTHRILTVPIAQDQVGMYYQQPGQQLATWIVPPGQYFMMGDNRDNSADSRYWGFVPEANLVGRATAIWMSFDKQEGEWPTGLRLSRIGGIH
Method in brief: (§1)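 EcLepB (about 50 nM estimated) preincubated 10 min with compound. Reaction started with Dabcyl/EDANS FRET peptide at 8 µM final (Km 20 µM). Fluorescence followed continuously at 535 nm, 22 °C, for 2 h. Cleavage rates plotted against inhibitor concentration; IC50 from non-linear regression of sigmoidal dose-response curves.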

[3] = test system: Escherichia coli; assay: Antibacterial activity against Escherichia coli ATCC 25922 after 16 to 20 hrs by broth microdilution method; assay type: functional
Method in brief: (§2)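 Broth microdilution in cation-adjusted Mueller-Hinton II per EUCAST/CLSI; two-fold compound series 64 down to 0.25 µg/mL final. Inoculum from fresh colonies (non-selective agar, 18-24 h, 35 ± 2 °C), adjusted to 0.5 McFarland, diluted to about 5 × 10^5 CFU/mL final. Static incubation 16-20 h at 35 ± 2 °C; MIC read visually as complete growth inhibition against medium-only wells.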

[4] = test system: Escherichia coli; assay: Antibacterial activity against tolC deficient Escherichia coli CH3130 after 16 to 20 hrs by broth microdilution method; assay type: functional; method in brief: as §2
[5] = test system: Escherichia coli; assay: Antibacterial activity against Escherichia coli D22 CGSG 5163 harboring Ips mutant after 16 to 20 hrs by broth microdilution method; assay type: functional
Method in brief: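 Broth microdilution in cation-adjusted Mueller-Hinton II broth, following EUCAST and CLSI guidelines. Two-fold series at final concentrations 64 down to 0.25 µg/mL, with medium-only and growth controls. Inoculum from fresh colonies (18-24 h, 35 °C ± 2 °C) adjusted to 0.5 McFarland, final ≈5 × 10^5 CFU/mL. Plates incubated unshaken 16-20 h at 35 °C ± 2 °C. MIC read visually as complete inhibition of growth.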

[6] = test system: Pseudomonas aeruginosa; assay: Antibacterial activity against Pseudomonas aeruginosa PAO1 after 16 to 20 hrs by broth microdilution method; assay type: functional; method in brief: as §2
[7] = test system: Pseudomonas aeruginosa; assay: Antibacterial activity against efflux defective Pseudomonas aeruginosa PAO750 after 16 to 20 hrs by broth microdilution method; assay type: functional; method in brief: as §2
[8] = test system: Klebsiella pneumoniae; assay: Antibacterial activity against Klebsiella pneumoniae ATCC 13883 after 16 to 20 hrs by broth microdilution method; assay type: functional; method in brief: as §2
[9] = test system: HepG2; assay: Cytotoxicity against human HepG2 cells after 72 hrs by FMSA; assay type: cell-based; details: HepG2, 72 h
Method in brief: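 HepG2 (ATCC) grown in EMEM with 10% FBS, pen/strep, 2 mM L-glutamine, used up to 20 passages. Seeded at 1000 cells/well, cultured overnight, then dosed acoustically from DMSO stocks. Eight two-fold dilutions in duplicate from top 64 or 32 µM; 72 h at 37 °C, 5% CO2. Fluorescein diacetate hydrolysis read at ex 485/em 530 nm; IC50 by non-linear regression.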

[10] = test system: Acinetobacter baumannii; assay: Antibacterial activity against Acinetobacter baumannii ATCC 19606 after 16 to 20 hrs by broth microdilution method; assay type: functional; details: ATCC 19606 = CIP 70.34 = JCM 6841; method in brief: as §2
[11] = test system: Staphylococcus aureus; assay: Antibacterial activity against Staphylococcus aureus ATCC 29213 after 16 to 20 hrs by broth microdilution method; assay type: functional; method in brief: as §2
[12] = biological target: Signal peptidase I (Escherichia coli K-12) (UniProt P00803); assay: Inhibition of Escherichia coli type 1 signal peptidase lepB assessed as residual activity at 10 uM preincubated for 10 mins followed by Dabcyl-VGGTATAYGAFSRPGLE-(EDANS)-OH substrate addition measured after 2 hrs by FRET based assay (reference value: 100%); method in brief: as §1
Chain of Signal peptidase I (Escherichia coli K-12) (P00803 whole entry): as above

[13] = biological target: Signal peptidase I (Escherichia coli K-12) (UniProt P00803); assay: Inhibition of Escherichia coli type 1 signal peptidase lepB assessed as residual activity at 5 uM preincubated for 10 mins followed by Dabcyl-VGGTATAYGAFSRPGLE-(EDANS)-OH substrate addition measured after 2 hrs by FRET based assay (reference value: 100%); method in brief: as §1
[14] = biological target: Signal peptidase I (Escherichia coli K-12) (UniProt P00803); assay: Inhibition of Escherichia coli type 1 signal peptidase lepB assessed as residual activity at 2.5 uM preincubated for 10 mins followed by Dabcyl-VGGTATAYGAFSRPGLE-(EDANS)-OH substrate addition measured after 2 hrs by FRET based assay (reference value: 100%); method in brief: as §1
[15] = biological target: Signal peptidase I (Escherichia coli K-12) (UniProt P00803); assay: Inhibition of Escherichia coli type 1 signal peptidase lepB assessed as residual activity at 1.25 uM preincubated for 10 mins followed by Dabcyl-VGGTATAYGAFSRPGLE-(EDANS)-OH substrate addition measured after 2 hrs by FRET based assay (reference value: 100%); method in brief: as §1
[16] = biological target: Signal peptidase I (Escherichia coli K-12) (UniProt P00803); assay: Inhibition of Escherichia coli type 1 signal peptidase lepB assessed as residual activity at 0.625 uM preincubated for 10 mins followed by Dabcyl-VGGTATAYGAFSRPGLE-(EDANS)-OH substrate addition measured after 2 hrs by FRET based assay (reference value: 100%); method in brief: as §1
[17] = biological target: Signal peptidase I (Escherichia coli K-12) (UniProt P00803); assay: Inhibition of Escherichia coli type 1 signal peptidase lepB assessed as residual activity at 0.3125 uM preincubated for 10 mins followed by Dabcyl-VGGTATAYGAFSRPGLE-(EDANS)-OH substrate addition measured after 2 hrs by FRET based assay (reference value: 100%); method in brief: as §1
[18] = biological target: Signal peptidase I (Escherichia coli K-12) (UniProt P00803); assay: Inhibition of Escherichia coli type 1 signal peptidase lepB assessed as residual activity at 0.1563 uM preincubated for 10 mins followed by Dabcyl-VGGTATAYGAFSRPGLE-(EDANS)-OH substrate addition measured after 2 hrs by FRET based assay (reference value: 100%); method in brief: as §1
[19] = biological target: Signal peptidase I (Escherichia coli K-12) (UniProt P00803); assay: Inhibition of Escherichia coli type 1 signal peptidase lepB assessed as residual activity at 0.0781 uM preincubated for 10 mins followed by Dabcyl-VGGTATAYGAFSRPGLE-(EDANS)-OH substrate addition measured after 2 hrs by FRET based assay (reference value: 100%); method in brief: as §1
[20] = biological target: Signal peptidase I (Escherichia coli K-12) (UniProt P00803); assay: Inhibition of Escherichia coli type 1 signal peptidase lepB assessed as residual activity at 0.0391 uM preincubated for 10 mins followed by Dabcyl-VGGTATAYGAFSRPGLE-(EDANS)-OH substrate addition measured after 2 hrs by FRET based assay (reference value: 100%); method in brief: as §1
[21] = biological target: Signal peptidase I (Escherichia coli K-12) (UniProt P00803); assay: Inhibition of Escherichia coli type 1 signal peptidase lepB assessed as residual activity at 0.0195 uM preincubated for 10 mins followed by Dabcyl-VGGTATAYGAFSRPGLE-(EDANS)-OH substrate addition measured after 2 hrs by FRET based assay (reference value: 100%); method in brief: as §1
[22] = biological target: Signal peptidase I (Escherichia coli K-12) (UniProt P00803); assay: Inhibition of Escherichia coli type 1 signal peptidase lepB assessed as residual activity at 0.0098 uM preincubated for 10 mins followed by Dabcyl-VGGTATAYGAFSRPGLE-(EDANS)-OH substrate addition measured after 2 hrs by FRET based assay (reference value: 100%); method in brief: as §1
[23] = biological target: Signal peptidase I (Escherichia coli K-12) (UniProt P00803); assay: Inhibition of Escherichia coli type 1 signal peptidase lepB assessed as residual activity at 0.0049 uM preincubated for 10 mins followed by Dabcyl-VGGTATAYGAFSRPGLE-(EDANS)-OH substrate addition measured after 2 hrs by FRET based assay (reference value: 100%); method in brief: as §1
[24] = biological target: Signal peptidase I (Escherichia coli K-12) (UniProt P00803); assay: Inhibition of Escherichia coli type 1 signal peptidase lepB assessed as residual activity at 0.0024 uM preincubated for 10 mins followed by Dabcyl-VGGTATAYGAFSRPGLE-(EDANS)-OH substrate addition measured after 2 hrs by FRET based assay (reference value: 100%); method in brief: as §1
[25] = biological target: Signal peptidase I (Escherichia coli K-12) (UniProt P00803); assay: Inhibition of Escherichia coli type 1 signal peptidase lepB assessed as residual activity at 0.0012 uM preincubated for 10 mins followed by Dabcyl-VGGTATAYGAFSRPGLE-(EDANS)-OH substrate addition measured after 2 hrs by FRET based assay (reference value: 100%); method in brief: as §1
[26] = biological target: Signal peptidase I (Escherichia coli K-12) (UniProt P00803); assay: Inhibition of Escherichia coli type 1 signal peptidase lepB assessed as residual activity at 0.0006 uM preincubated for 10 mins followed by Dabcyl-VGGTATAYGAFSRPGLE-(EDANS)-OH substrate addition measured after 2 hrs by FRET based assay (reference value: 100%); method in brief: as §1

SMILES | hemolysis at 0.75 h, 100 µM [1] [%] | IC50 [2] [µM] | MIC [3] [µg/mL] | MIC [4] [µg/mL] | MIC [5] [µg/mL] | MIC [6] [µg/mL] | MIC [7] [µg/mL] | MIC [8] [µg/mL] | IC50 [9] [µM] | MIC [10] [µg/mL] | MIC [11] [µg/mL] | Activity [12] [%] | Activity [13] [%] | Activity [14] [%] | Activity [15] [%] | Activity [16] [%] | Activity [17] [%] | Activity [18] [%] | Activity [19] [%] | Activity [20] [%] | further results
CCCCCCc1ccc(-c2ccc(C(=O)N[C@@H](CCCN)C(=O)N[C@H](C(=O)N[C@@H](C)C(=O)N[C@H]3Cc4cn(nn4)CCN4C[C@@H]5OB(O[C@@H]5C4)[C@H](C)NC3=O)[C@@H](C)O)cc2)cc1 | 10.1 | 0.104 | 64 (≈ 73.5 µM) | 16 (≈ 18.4 µM) | 32 (≈ 36.7 µM) | > 64 | > 64 | 64 (≈ 73.5 µM) | 9.5 | 32 (≈ 36.7 µM) | 32 (≈ 36.7 µM) | 17.8 | 26.7 | 29.8 | 32.9 | 36.3 | 38.8 | 47.2 | 61.4 | 63.8 | Activity [21]: 71.3%; Activity [22]: 77.9%; Activity [23]: 77%; Activity [24]: 79.9%; Activity [25]: 80.6%; Activity [26]: 97.3%
CCCCCCc1ccc(-c2ccc(C(=O)N[C@@H](CCCN)C(=O)N(C)[C@H](C(=O)N[C@@H](C)C(=O)N[C@H]3Cc4cn(nn4)CCCN4C[C@@H]5OB(O[C@@H]5C4)[C@H](C)NC3=O)[C@@H](C)O)cc2)cc1 | 9.6 | 0.098 | 64 (≈ 71.2 µM) | 16 (≈ 17.8 µM) | 32 (≈ 35.6 µM) | > 64 | 64 (≈ 71.2 µM) | 32 (≈ 35.6 µM) | 8.5 | 64 (≈ 71.2 µM) | 32 (≈ 35.6 µM) | 3.7 | 8 | 18.2 | 23.6 | 30.7 | 34.2 | 40 | 52.1 | 69.9 | Activity [21]: 75.7%; Activity [22]: 88.1%; Activity [23]: 92.7%; Activity [24]: 95.7%; Activity [25]: 95.3%; Activity [26]: 95.8%

Reference: ChEMBL document CHEMBL4270642, “Boronic ester-linked macrocyclic lipopeptides as serine protease inhibitors targeting Escherichia coli type I signal peptidase” (Eur J Med Chem, 2018)
